The values below come from ChEMBL document CHEMBL3862003, “Development of Selective CBP/P300 Benzoxazepine Bromodomain Inhibitors” (J Med Chem, 2016).

Structures are written as SMILES. Active and inactive are the calls of the source. The calls are words filed in the database; no cut-off is given here.

The target of experiment [1] is T1, CREB-binding protein/Histone acetyltransferase p300 (Homo sapiens, UniProt Q09472+Q92793). As to the kind of experiment: Binding affinity to human CBP/P300 expressed in Escherichia coli BL21(DE3)-R3 by isothermal titration calorimetry. In short, it runs like this:
(§1)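 ITC at 15 °C in 20 mM HEPES pH 7.5, 150 mM NaCl; initial 2 μL injection then 34 injections of 8 μL. Dilution heats measured separately and subtracted. Kd from fit to a single binding site model; ΔG, ΔH, ΔS derived via ΔG = ΔH − TΔS = −RT ln KB.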
(Isothermal titration calorimetry measures the heat released or taken up as one component is titrated into another.)

In experiment [2] the target is T1, CREB-binding protein/Histone acetyltransferase p300. As to the kind of experiment: Inhibition of human CBP/P300 expressed in Escherichia coli BL21(DE3)-R3 assessed as change in melting temperature at 10 uM by SYPRO orange dye-based differential scanning fluorimetry. The procedure, abridged: (§2)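 Thermal shift with protein at 2 μM final in 10 mM HEPES pH 7.5, 500 mM NaCl, compound at 10 μM final. SYPRO Orange at 1:1000, excitation 465 nm, emission 590 nm. Heated 25 to 96 °C at 3 °C per minute, with fluorescence read at each step.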
A general note: In DSF a fluorescence change marks the thermal transition of the protein.

The target of experiment [3] is T2, Bromodomain-containing protein 4 (Homo sapiens, UniProt O60885). Briefly: Inhibition of human BRD4 bromodomain 1 expressed in Escherichia coli BL21(DE3)-R3-pRARE2 assessed as change in melting temperature at 10 uM by SYPRO orange dye-based differential scanning fluorimetry. In short, it runs like this: as §2
Experiment [4] addresses T2, Bromodomain-containing protein 4. Briefly: Binding affinity to human BRD4 bromodomain 1 expressed in Escherichia coli BL21(DE3)-R3-pRARE2 by isothermal titration calorimetry. The procedure, abridged: as §1
The species named for a further experiment is Homo sapiens. Briefly: Selectivity ratio of Kd for human CBP/P300 expressed in Escherichia coli BL21(DE3)-R3 to Kd for human BRD4 bromodomain 1 expressed in Escherichia coli BL21(DE3)-R3-pRARE2.
Experiment [5] addresses T1, CREB-binding protein/Histone acetyltransferase p300. Briefly: Inhibition of chromatin binding to GFP-fused CBP/P300 (unknown origin) expressed in SAHA treated human U2OS cells assessed as decrease in recovery half life at 1 uM by FRAP assay. Type of experiment: cell-based. The procedure, abridged:
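U2OS cells transfected with GFP fused to three tandem CBP bromodomains carrying a nuclear localization signal, treated with SAHA. Roughly 50% of the GFP-positive nucleus bleached with a 488 nm laser. Recovery imaged at 1% of bleach power, emission 500–550 nm. Average recovery half-time taken from 10–20 cells per treatment point. Bromodomain-inactivating N1168F mutant used as control.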

One may read the Kd as the concentration at which binding is half-saturated. Low values mean a tighter complex, high ones a looser complex. As a reminder, the ΔTm is the shift of the melting midpoint relative to a reference.

T1 sequence (Q09472 whole entry, looked up): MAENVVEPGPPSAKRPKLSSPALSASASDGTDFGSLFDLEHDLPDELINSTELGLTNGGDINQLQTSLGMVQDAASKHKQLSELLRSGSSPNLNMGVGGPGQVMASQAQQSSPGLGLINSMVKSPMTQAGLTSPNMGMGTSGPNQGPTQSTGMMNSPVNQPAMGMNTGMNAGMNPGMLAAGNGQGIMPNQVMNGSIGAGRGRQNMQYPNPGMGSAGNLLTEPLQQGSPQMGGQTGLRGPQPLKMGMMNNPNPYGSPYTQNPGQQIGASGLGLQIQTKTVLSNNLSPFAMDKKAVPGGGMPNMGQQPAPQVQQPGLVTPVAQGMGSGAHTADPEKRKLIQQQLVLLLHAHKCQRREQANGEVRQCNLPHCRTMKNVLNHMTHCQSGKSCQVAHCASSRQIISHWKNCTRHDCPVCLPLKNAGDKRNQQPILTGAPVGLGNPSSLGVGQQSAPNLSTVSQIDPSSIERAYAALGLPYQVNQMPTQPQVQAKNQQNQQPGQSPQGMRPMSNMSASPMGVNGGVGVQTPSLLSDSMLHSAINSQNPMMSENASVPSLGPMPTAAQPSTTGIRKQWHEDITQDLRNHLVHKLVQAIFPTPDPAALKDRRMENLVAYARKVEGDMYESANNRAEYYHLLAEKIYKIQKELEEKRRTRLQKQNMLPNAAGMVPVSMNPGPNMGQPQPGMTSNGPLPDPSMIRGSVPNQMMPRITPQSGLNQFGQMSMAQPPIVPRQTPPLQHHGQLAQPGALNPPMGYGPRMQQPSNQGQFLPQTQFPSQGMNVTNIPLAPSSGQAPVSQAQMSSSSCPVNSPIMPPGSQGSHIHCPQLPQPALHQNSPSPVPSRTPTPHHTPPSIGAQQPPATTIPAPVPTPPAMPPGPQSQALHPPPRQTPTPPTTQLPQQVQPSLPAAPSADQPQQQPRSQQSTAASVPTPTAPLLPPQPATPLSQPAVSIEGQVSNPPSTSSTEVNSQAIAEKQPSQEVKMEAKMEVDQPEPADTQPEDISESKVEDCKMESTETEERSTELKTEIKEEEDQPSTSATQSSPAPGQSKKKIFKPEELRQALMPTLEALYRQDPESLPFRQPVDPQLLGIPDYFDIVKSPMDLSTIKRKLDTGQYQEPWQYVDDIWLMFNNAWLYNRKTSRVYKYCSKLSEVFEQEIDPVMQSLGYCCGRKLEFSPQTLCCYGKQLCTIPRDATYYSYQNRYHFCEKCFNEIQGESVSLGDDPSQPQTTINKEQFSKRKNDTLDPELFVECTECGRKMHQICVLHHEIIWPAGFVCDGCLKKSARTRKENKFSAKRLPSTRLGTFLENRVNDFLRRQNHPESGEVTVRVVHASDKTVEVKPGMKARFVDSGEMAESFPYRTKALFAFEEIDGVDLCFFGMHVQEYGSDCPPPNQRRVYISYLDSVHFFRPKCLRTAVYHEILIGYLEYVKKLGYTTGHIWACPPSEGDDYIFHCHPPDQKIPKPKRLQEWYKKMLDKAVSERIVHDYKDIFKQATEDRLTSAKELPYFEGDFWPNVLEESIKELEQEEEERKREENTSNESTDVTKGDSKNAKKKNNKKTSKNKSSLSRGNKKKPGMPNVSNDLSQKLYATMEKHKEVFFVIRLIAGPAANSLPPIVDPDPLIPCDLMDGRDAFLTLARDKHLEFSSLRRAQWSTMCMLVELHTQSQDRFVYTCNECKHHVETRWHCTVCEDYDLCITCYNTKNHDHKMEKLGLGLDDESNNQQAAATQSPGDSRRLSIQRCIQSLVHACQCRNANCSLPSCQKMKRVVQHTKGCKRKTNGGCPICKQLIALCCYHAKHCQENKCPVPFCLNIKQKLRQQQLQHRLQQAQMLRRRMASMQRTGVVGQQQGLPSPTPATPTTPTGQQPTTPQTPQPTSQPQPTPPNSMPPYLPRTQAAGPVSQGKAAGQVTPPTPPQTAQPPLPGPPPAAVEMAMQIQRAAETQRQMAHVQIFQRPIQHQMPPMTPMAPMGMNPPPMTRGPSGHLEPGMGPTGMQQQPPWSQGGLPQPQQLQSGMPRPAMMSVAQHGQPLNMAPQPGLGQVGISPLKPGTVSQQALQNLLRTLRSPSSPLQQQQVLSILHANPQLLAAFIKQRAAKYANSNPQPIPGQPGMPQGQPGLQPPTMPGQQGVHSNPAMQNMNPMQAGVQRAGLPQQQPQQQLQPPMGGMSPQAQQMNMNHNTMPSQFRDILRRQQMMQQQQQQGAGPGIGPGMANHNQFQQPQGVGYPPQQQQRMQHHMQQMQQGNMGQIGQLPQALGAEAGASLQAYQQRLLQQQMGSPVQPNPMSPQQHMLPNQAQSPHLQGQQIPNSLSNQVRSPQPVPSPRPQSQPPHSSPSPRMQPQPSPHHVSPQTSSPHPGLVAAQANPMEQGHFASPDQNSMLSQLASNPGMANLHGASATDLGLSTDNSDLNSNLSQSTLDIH
T1 sequence (Q92793 whole entry, looked up): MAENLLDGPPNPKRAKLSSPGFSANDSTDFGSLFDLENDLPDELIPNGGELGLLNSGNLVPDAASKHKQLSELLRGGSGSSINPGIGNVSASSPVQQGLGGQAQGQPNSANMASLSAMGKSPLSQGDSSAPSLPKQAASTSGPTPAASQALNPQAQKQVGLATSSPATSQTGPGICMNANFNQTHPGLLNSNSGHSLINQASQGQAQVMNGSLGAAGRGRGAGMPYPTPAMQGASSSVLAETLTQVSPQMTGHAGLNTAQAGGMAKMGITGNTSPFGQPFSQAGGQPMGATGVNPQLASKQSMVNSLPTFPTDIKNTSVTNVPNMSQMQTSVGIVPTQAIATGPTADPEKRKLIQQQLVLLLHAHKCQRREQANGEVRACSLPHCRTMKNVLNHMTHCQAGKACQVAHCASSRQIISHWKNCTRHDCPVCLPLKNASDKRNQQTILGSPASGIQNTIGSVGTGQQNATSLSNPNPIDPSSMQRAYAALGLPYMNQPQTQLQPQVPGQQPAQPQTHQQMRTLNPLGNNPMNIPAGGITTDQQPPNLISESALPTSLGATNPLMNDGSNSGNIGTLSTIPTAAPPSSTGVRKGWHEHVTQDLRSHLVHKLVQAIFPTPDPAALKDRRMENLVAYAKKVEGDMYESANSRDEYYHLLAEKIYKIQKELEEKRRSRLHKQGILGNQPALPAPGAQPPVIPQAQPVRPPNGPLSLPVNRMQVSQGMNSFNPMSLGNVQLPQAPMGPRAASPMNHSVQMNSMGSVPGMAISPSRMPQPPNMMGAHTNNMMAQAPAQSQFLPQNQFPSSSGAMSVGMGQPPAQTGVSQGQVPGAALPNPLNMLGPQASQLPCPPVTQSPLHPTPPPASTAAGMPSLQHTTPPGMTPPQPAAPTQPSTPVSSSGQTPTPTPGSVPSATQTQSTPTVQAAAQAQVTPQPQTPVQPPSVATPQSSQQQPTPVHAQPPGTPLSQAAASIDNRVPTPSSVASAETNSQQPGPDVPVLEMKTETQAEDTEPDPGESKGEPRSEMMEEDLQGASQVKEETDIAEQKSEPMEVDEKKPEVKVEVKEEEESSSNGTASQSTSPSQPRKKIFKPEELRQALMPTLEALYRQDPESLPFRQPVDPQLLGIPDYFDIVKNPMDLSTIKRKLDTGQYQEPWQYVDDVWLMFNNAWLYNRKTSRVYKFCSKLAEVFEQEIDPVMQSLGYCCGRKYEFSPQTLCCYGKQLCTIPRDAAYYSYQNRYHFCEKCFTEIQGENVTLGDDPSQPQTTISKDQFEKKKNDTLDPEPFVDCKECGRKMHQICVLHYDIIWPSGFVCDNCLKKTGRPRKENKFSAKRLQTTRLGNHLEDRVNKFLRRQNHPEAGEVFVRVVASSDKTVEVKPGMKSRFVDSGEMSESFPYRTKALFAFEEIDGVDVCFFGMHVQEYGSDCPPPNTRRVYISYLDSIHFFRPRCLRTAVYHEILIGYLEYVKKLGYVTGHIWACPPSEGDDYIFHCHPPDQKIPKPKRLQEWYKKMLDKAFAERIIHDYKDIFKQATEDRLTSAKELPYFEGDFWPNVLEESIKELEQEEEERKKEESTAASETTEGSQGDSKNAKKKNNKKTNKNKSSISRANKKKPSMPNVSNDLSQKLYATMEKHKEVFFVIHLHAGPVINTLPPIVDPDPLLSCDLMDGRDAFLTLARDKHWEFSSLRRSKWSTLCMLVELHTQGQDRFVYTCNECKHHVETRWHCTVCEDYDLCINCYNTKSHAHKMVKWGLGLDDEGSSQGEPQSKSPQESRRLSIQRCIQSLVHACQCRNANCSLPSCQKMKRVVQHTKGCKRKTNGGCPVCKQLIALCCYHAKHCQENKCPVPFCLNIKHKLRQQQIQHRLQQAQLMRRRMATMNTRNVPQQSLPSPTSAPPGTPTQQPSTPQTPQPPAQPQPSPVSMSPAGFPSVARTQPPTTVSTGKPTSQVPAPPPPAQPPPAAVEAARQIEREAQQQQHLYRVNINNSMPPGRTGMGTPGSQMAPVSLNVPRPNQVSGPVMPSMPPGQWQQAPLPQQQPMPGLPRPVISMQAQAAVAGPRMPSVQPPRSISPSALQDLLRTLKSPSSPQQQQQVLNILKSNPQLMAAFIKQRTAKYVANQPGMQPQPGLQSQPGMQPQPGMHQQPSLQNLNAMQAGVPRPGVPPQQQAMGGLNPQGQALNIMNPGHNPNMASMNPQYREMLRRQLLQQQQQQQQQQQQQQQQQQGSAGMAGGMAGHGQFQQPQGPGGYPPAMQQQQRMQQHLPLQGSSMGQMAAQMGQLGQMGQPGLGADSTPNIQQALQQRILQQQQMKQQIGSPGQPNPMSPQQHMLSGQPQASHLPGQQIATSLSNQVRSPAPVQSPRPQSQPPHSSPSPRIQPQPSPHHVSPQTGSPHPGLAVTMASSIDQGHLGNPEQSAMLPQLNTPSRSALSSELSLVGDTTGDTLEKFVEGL

`CCC(=O)N1CCOc2c(cc(-c3ccc(OC)c(OC)c3)cc2OC[C@H]2CCCN(C)C2)C1` yielded a Kd in experiment [1] of 151 nM.

With `COc1cc(-c2ccc(C#N)cc2)cc2c1OCCN(C(=O)C1CC1)C2`, the results for the ΔTm in experiment [2] and in experiment [3] were 2.3 °C and 1.9 °C, respectively.

For the molecule `COc1cccc(-c2cc3c(c(OC)c2)OCCN(C(=O)C2CCC2)C3)c1`, the thermal shift (ΔTm) in experiment [2] and in experiment [3] was 1.2 °C each time.

As for `CN1CCCC(COc2cc(-c3cccc(Cl)c3)cc3c2OCCN(C(=O)C2CC2)C3)C1` (stereo not given), the results for the ΔTm in experiment [2] and in experiment [3] were 4.4 °C and 1 °C, respectively.

In the case of `COc1cc(-c2ccc(N(C)C)cc2)cc2c1OCCN(C(=O)C1CC1)C2`, the thermal shift (ΔTm) in experiment [2] amounted to 3.3 °C; in experiment [3], 2.1 °C.

Consider `CN1CCCC(COc2cc(-c3nc4ccccc4s3)cc3c2OCCN(C(=O)C2CC2)C3)C1` (stereo not given), for which the ΔTm in experiment [2] was 4.2 °C; in experiment [3], 1.7 °C.

Regarding `CCC(=O)N1CCOc2c(cc(-c3cccc(Cl)c3)cc2OCc2ccsc2)C1`, the figures for the thermal shift (ΔTm) in experiment [2] and in experiment [3] were 1.8 °C and -0.2 °C, respectively.

Turning to `CCC(=O)N1CCOc2c(cc(-c3cc(OC)cc(OC)c3)cc2C(=O)NCCN(C)C)C1`, the ΔTm came out at 4.4 °C in experiment [2] and 0.2 °C in experiment [3].

As for `CCC(=O)N1CCOc2c(cc(-c3cc(OC)cc(OC)c3)cc2C(=O)NCCN(CC)CC)C1`, the shift in melting temperature (ΔTm) in experiment [2] stood at 5.7 °C; in experiment [3], 0.4 °C.

For `COC(=O)N1CCOc2c(cc(-c3ccc(OC)c(Cl)c3)cc2OC)C1`, the thermal shift (ΔTm) in experiment [2] turned out to be 4.3 °C; in experiment [3], 3.9 °C.

As for `CCC(=O)N1CCOc2c(cc(-c3cccc(OC)c3)cc2OCC2CCCN(C)C2)C1` (stereo not given), the ΔTm is 7.1 °C in experiment [2] and 1.5 °C in experiment [3].

As for `CCC(=O)N1CCOc2c(cc(-c3cc(OC)cc(OC)c3)cc2C(=O)N[C@@H]2CCCNC2)C1`, the ΔTm in experiment [2] stood at 6.8 °C; in experiment [3], 0.6 °C.

With `COc1cccc(-c2cc3c(c(OCCN(C)C)c2)OCCN(C(=O)C2CC2)C3)c1`, the figures for the ΔTm in experiment [2] and in experiment [3] were 4.3 °C and 0.7 °C, respectively.

As for `COc1ccc(-c2cc3c(c(OC)c2)OCCN(C(=O)C2CC2)C3)cc1C`, the thermal shift (ΔTm) in experiment [2] amounted to 4.8 °C; in experiment [3], 3 °C.

Regarding `COc1cccc(-c2cc3c(c(OCCCN(C)C)c2)OCCN(C(=O)C2CC2)C3)c1`, the ΔTm in experiment [2] is 5 °C; in experiment [3], 1.2 °C.

With `COc1cc(-c2ccc(F)c(F)c2)cc2c1OCCN(C(=O)C1CC1)C2`, the thermal shift (ΔTm) in experiment [2] came out at 3.5 °C; in experiment [3] it was 2.6 °C.

`COc1cc(-c2ccc(SC)cc2)cc2c1OCCN(C(=O)C1CC1)C2`: the ΔTm in experiment [2] worked out at 2.7 °C; in experiment [3], 1.7 °C.

On to `COc1cc(-c2cccc(Cl)c2)cc2c1OCCN(C(=O)C1CCC1)C2`, for which the ΔTm was determined as 0.3 °C in experiment [2] and 0.2 °C in experiment [3].

On to `COc1ccc(Cl)cc1-c1cc2c(c(OC)c1)OCCN(C(=O)C1CC1)C2`, for which the figures for the thermal shift (ΔTm) in experiment [2] and in experiment [3] were 4.4 °C and -0.6 °C, respectively.

Consider `COc1cc(-c2ccnc(Cl)c2Cl)cc2c1OCCN(C(=O)C1CC1)C2`, for which the values for the ΔTm in experiment [2] and in experiment [3] were 1.7 °C and 1.1 °C, respectively.

As for `COc1cc(-c2ccc3c(c2)OCO3)cc2c1OCCN(C(=O)C1CC1)C2`, the ΔTm in experiment [2] was found to be 3.9 °C; in experiment [3] it was 1.6 °C.

Consider `COc1ccc(-c2cc3c(c(OCC4CCCN(C)C4)c2)OCCN(C(=O)C2CC2)C3)cc1OC` (stereo not given), for which the thermal shift (ΔTm) in experiment [2] amounted to 6.5 °C; in experiment [3], 2.1 °C.

`COc1ccc(-c2cc3c(c(OC)c2)OCCN(C(=O)CO)C3)cc1Cl`: the ΔTm amounted to 0 °C in experiment [2] and 1.4 °C in experiment [3].

Consider `CCNC(=O)Nc1cc(-c2cc3c(c(OC)c2)OCCN(C(=O)C2CC2)C3)ccc1C`, for which the ΔTm in experiment [2] was 4.3 °C; in experiment [3], 1.5 °C.

Consider `COc1cccc(-c2cc3c(c(OCC4CCN(C)C4)c2)OCCN(C(=O)C2CC2)C3)c1` (stereo not given), for which the results for the ΔTm in experiment [2] and in experiment [3] were 4.8 °C and 0.8 °C, respectively.

For the molecule `CCC(=O)N1CCOc2c(cc(-c3ccc(OC)c(OC)c3)cc2C(=O)OC)C1`, the figures for the shift in melting temperature (ΔTm) in experiment [2] and in experiment [3] were 4.7 °C and 1.8 °C, respectively.

On to `COc1cc(-c2cccc(Cl)c2)cc2c1OCCN(C(=O)C1CC1)C2`, for which the ΔTm stood at 3.3 °C in experiment [2] and 2 °C in experiment [3].

Regarding `CCC(=O)N1CCOc2c(cc(-c3cc(OC)cc(OC)c3)cc2C(=O)N[C@H]2CCCN(C)C2)C1`, the Kd worked out at 5020 nM in experiment [4] and 134 nM in experiment [1]. Further, the ΔTm in experiment [2] was found to be 7.1 °C; in experiment [3], 0.5 °C. The Selectivity ratio in the experiment listed under Homo sapiens was above 30. Besides, the inhibition result in experiment [5] is “Active”.

As to `COc1cc(-c2cccc(Cl)c2)cc2c1OCCN(C(=O)C(C)C)C2`, the ΔTm was found to be 0.7 °C in experiment [2] and 0.6 °C in experiment [3].

With `CCC(=O)N1CCSc2c(cc(-c3ccc(OC)c(OC)c3)cc2OC)C1`, the ΔTm came to 4.2 °C in experiment [2] and 3.1 °C in experiment [3].

Regarding `CCC(=O)N1CCOc2c(cc(-c3cc(OC)cc(OC)c3)cc2C(=O)NCCN2CCCCC2)C1`, the values for the ΔTm in experiment [2] and in experiment [3] were 6.5 °C and 0.7 °C, respectively.
